Laboratory results taken from ChEMBL document CHEMBL4052819 (2017).
Values after ≈ are worked out from the molar mass of the structure shown. Non-standard residues stand in square brackets, D forms with d. Residues, ends and D or L forms follow the SMILES beside them. *: point of attachment. Decanoyl = CCCCCCCCCC(=O)*; Heptanoyl = CCCCCCC(=O)*; Dab = NCC[C@H](N)C(=O)O; Cbz = O=C(OCc1ccccc1)*; Bz = O=C(c1ccccc1)*

Assays:
Staphylococcus aureus [1] = experiment: Antibacterial activity against methicillin-resistant Staphylococcus aureus ATCC 43300 after 18 to 20 hrs by broth microdilution method; type: functional
How it was run: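 Broth microdilution in tryptic soy broth: 2-fold dilutions mixed 1:1 with ~1.5 × 10^5 CFU/mL bacterial suspension in TSB, final 0.5–32 μg/mL, 37 °C for 18–20 h. MIC = lowest concentration with no visible growth. At least three independent experiments, one replicate each.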

Acinetobacter baumannii [2] = experiment: Potentiation of rifampicin-mediated antibacterial activity against Acinetobacter baumannii ATCC 19606 assessed as decrease in rifampicin MIC at 4 ug/ml by checkerboard method relative to control; type: functional, ATCC 19606 = CIP 70.34 = JCM 6841
Escherichia coli [3] = experiment: Antibacterial activity against Escherichia coli ATCC 25922 after 18 to 20 hrs by broth microdilution method; type: functional
How it was run: (§1)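 Broth microdilution in tryptic soy broth: 2-fold dilutions mixed 1:1 with ~1.5 × 10^5 CFU/mL inoculum, final 0.5–32 μg/mL; 37 °C, 18–20 h. MIC taken as lowest concentration giving no visible growth. At least three independent experiments, one replicate each.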

Acinetobacter baumannii [4] = experiment: Potentiation of rifampicin-mediated antibacterial activity against Acinetobacter baumannii ATCC 19606 assessed as rifampicin MIC at 2 ug/ml by checkerboard method (reference value: 16 ug/ml); type: functional; conditions: ATCC 19606 = CIP 70.34 = JCM 6841
Klebsiella pneumoniae [5] = experiment: Potentiation of rifampicin-mediated antibacterial activity against Klebsiella pneumoniae ATCC 13883 assessed as decrease in rifampicin MIC at 2 ug/ml by checkerboard method relative to control; type: functional
Pseudomonas aeruginosa [6] = experiment: Antibacterial activity against Pseudomonas aeruginosa ATCC 27853 after 18 to 20 hrs by broth microdilution method; type: functional; how it was run: as §1
Enterococcus faecium [7] = experiment: Antibacterial activity against Enterococcus faecium ATCC 19434 after 18 to 20 hrs by broth microdilution method; type: functional; how it was run: as §1
Staphylococcus aureus [8] = experiment: Antibacterial activity against Staphylococcus aureus ATCC 29213 after 18 to 20 hrs by broth microdilution method; type: functional; how it was run: as §1
Acinetobacter baumannii [9] = experiment: Antibacterial activity against Acinetobacter baumannii ATCC 19606 after 18 to 20 hrs by broth microdilution method; type: functional; conditions: ATCC 19606 = CIP 70.34 = JCM 6841
Klebsiella pneumoniae [10] = experiment: Potentiation of rifampicin-mediated antibacterial activity against Klebsiella pneumoniae ATCC 13883 assessed as rifampicin MIC at 2 ug/ml by checkerboard method (reference value: 16 ug/ml); type: functional
Klebsiella pneumoniae [11] = experiment: Antibacterial activity against Klebsiella pneumoniae ATCC 13883 after 18 to 20 hrs by broth microdilution method; type: functional
Staphylococcus aureus [12] = experiment: Bactericidal activity against Staphylococcus aureus ATCC 29213; type: functional; conditions: read-out: MBC99.9
How it was run: (§2)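 MBC from MIC plates at end point: 50 μL from each well with no visible growth plated on tryptic soy agar and counted. MBC taken as lowest concentration giving ≥99.9% fall in viable count relative to initial inoculum. Three independent experiments, one replicate each.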

Klebsiella pneumoniae [13] = experiment: Bactericidal activity against Klebsiella pneumoniae ATCC 13883; type: functional; conditions: read-out: MBC99.9; how it was run: as §2
Escherichia coli [14] = experiment: Bactericidal activity against Escherichia coli ATCC 25922; type: functional; conditions: read-out: MBC99.9; how it was run: as §2
Staphylococcus aureus [15] = experiment: Antibacterial activity against Staphylococcus aureus ATCC 29213 after 18 to 20 hrs in presence of 95% serum by broth microdilution method; type: functional
How it was run: (§3)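 Same microdilution with human serum as medium: compound 2-fold diluted in 100% serum, mixed 1:1 with 90% serum holding ~1.5 × 10^5 CFU/mL, giving 95% serum and final 0.5–64 μg/mL. MIC read as no visible growth after incubation as for the broth test.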

Enterococcus faecium [16] = experiment: Bactericidal activity against Enterococcus faecium ATCC 19434; type: functional; conditions: read-out: MBC99.9; how it was run: as §2
Pseudomonas aeruginosa [17] = experiment: Bactericidal activity against Pseudomonas aeruginosa ATCC 27853; type: functional; conditions: read-out: MBC99.9; how it was run: as §2
Staphylococcus aureus [18] = experiment: Bactericidal activity against methicillin-resistant Staphylococcus aureus ATCC 43300; type: functional; conditions: read-out: MBC99.9
How it was run: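 MBC taken at the end of the MIC test: 50 μL from each well without visible growth plated on tryptic soy agar. MBC = lowest concentration giving ≥99.9% reduction in viable cells relative to the initial inoculum. Three independent experiments, one replicate each.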

Acinetobacter baumannii [19] = experiment: Bactericidal activity against Acinetobacter baumannii ATCC 19606; type: functional; conditions: ATCC 19606 = CIP 70.34 = JCM 6841, read-out: MBC99.9; how it was run: as §2
Escherichia coli [20] = experiment: Antibacterial activity against Escherichia coli ATCC 25922 after 18 to 20 hrs in presence of 95% serum by broth microdilution method; type: functional; how it was run: as §3

| Structure (SMILES) | MIC (Staphylococcus aureus [1]) [µg/mL] | fold change (FC) (Acinetobacter baumannii [2]) | MIC (Escherichia coli [3]) [µg/mL] | MIC (Acinetobacter baumannii [4]) [µg/mL] | fold change (FC) (Klebsiella pneumoniae [5]) | MIC (Pseudomonas aeruginosa [6]) [µg/mL] | MIC (Enterococcus faecium [7]) [µg/mL] | MIC (Staphylococcus aureus [8]) [µg/mL] | MIC (Acinetobacter baumannii [9]) [µg/mL] | MIC (Klebsiella pneumoniae [10]) [µg/mL] | MIC (Klebsiella pneumoniae [11]) [µg/mL] | MBC (Staphylococcus aureus [12]) [µg/mL] | MBC (Klebsiella pneumoniae [13]) [µg/mL] | MBC (Escherichia coli [14]) [µg/mL] | MIC (Staphylococcus aureus [15]) [µg/mL] | MBC (Enterococcus faecium [16]) [µg/mL] | MBC (Pseudomonas aeruginosa [17]) [µg/mL] | MBC (Staphylococcus aureus [18]) [µg/mL] | MBC (Acinetobacter baumannii [19]) [µg/mL] | MIC (Escherichia coli [20]) [µg/mL] |
| --- | --- | --- | --- | --- | --- | --- | --- | --- | --- | --- | --- | --- | --- | --- | --- | --- | --- | --- | --- | --- |
| CCCCCCCC(=O)N[C@H](CCCN)C(=O)N[C@H](C(=O)N[C@@H](CCCN)C(=O)N[C@@H](Cc1ccccc1)C(=O)N[C@@H](CC(C)C)C(=O)N[C@@H](CCCN)C(=O)N[C@H](C(=O)N[C@@H](CC(C)C)C(=O)N[C@@H](CO)C(N)=O)C(C)C)[C@@H](C)CC | 32 (≈ 27.6 µM) | 512 - 1024 | 32 (≈ 27.6 µM) | 0.0625 | 1024 - 2048 | 16 (≈ 13.8 µM) | > 32 | > 32 | 32 (≈ 27.6 µM) | 0.0313 to 0.0625 | > 32 |  |  |  |  |  |  |  |  |  |
| CC[C@H](C)[C@H](NC(=O)[C@H](CCN)NC(=O)c1ccccc1)C(=O)N[C@@H](CCN)C(=O)N[C@H](Cc1ccccc1)C(=O)N[C@@H](CC(C)C)C(=O)N[C@@H](CCN)C(=O)N[C@@H](C(=O)N[C@@H](CC(C)C)C(=O)N[C@@H](CO)C(N)=O)C(C)C (Bz-[Dab]I[Dab][dF]L[Dab][dV]LS-NH2) | > 32 | 2048 - 4096 | 16 to 32 (≈ 14.6 to 29.2 µM) | 0.0312 | 4096 - 8192 | 8 to 32 (≈ 7.31 to 29.2 µM) | > 32 | > 32 | > 32 | 0.0078 | > 32 |  |  |  |  |  |  |  |  |  |
| CC[C@H](C)[C@H](NC(=O)[C@H](CCN)NC(=O)OCc1ccccc1)C(=O)N[C@@H](CCN)C(=O)N[C@H](Cc1ccccc1)C(=O)N[C@@H](CC(C)C)C(=O)N[C@@H](CCN)C(=O)N[C@@H](C(=O)N[C@@H](CC(C)C)C(=O)N[C@@H](CO)C(N)=O)C(C)C (Cbz-[Dab]I[Dab][dF]L[Dab][dV]LS-NH2) | > 32 | >=8192 | 8 to 16 (≈ 7.11 to 14.2 µM) | 0.0019 to 0.0039 | 4096 - 8192 | 16 (≈ 14.2 µM) | > 32 | > 32 | 16 (≈ 14.2 µM) | 0.0039 | > 32 |  |  |  |  |  |  |  |  |  |
| CCCCCCCCCC(=O)N[C@@H](CCN)C(=O)N[C@H](C(=O)N[C@H](C(=O)N[C@H](CC(C)C)C(=O)N[C@@H](CC(C)C)C(=O)N[C@@H](CCN)C(=O)N[C@@H](C(=O)N[C@@H](CC(C)C)C(=O)N[C@@H](CO)C(N)=O)C(C)C)[C@@H](C)O)[C@@H](C)CC (Decanoyl-[Dab]IT[dL]L[Dab][dV]LS-NH2) | > 32 | <128 | > 32 | > 0.125 | <8 | > 32 | ≥ 32 | > 32 | > 32 | > 0.125 | > 32 |  |  |  |  |  |  |  |  |  |
| CCCCCCC(=O)N[C@@H](CCN)C(=O)N[C@@H](Cc1ccccc1)C(=O)N[C@@H](CCN)C(=O)N[C@H](Cc1ccccc1)C(=O)N[C@@H](CC(C)C)C(=O)N[C@@H](CCN)C(=O)N[C@H](CC(C)C)C(=O)N[C@@H](CC(C)C)C(=O)N[C@@H](CO)C(N)=O (Heptanoyl-[Dab]F[Dab][dF]L[Dab][dL]LS-NH2) | 16 to 32 (≈ 13.9 to 27.8 µM) |  | 1 to 4 (≈ 0.869 to 3.48 µM) |  |  | 2 to 4 (≈ 1.74 to 3.48 µM) | 16 (≈ 13.9 µM) | 16 to 32 (≈ 13.9 to 27.8 µM) | 8 (≈ 6.95 µM) |  | 4 (≈ 3.48 µM) | 16 to 32 (≈ 13.9 to 27.8 µM) | 8 (≈ 6.95 µM) | 32 (≈ 27.8 µM) | 64 | 32 (≈ 27.8 µM) | 8 to 16 (≈ 6.95 to 13.9 µM) | 32 (≈ 27.8 µM) | 8 (≈ 6.95 µM) | 32 |
